Assay results reported in ChEMBL document CHEMBL3877257, “New isoxazolidinone and 3,4-dehydro-β-proline derivatives as antibacterial agents and MAO-inhibitors: A complex balance between two activities” (Eur J Med Chem, 2016).
In brackets after ≈: the same amount, converted by molar mass.

Legend:
Enterococcus faecalis = test: Antibacterial activity against Enterococcus faecalis ATCC 29212 after 18 to 24 hrs by broth microdilution method; format: functional
How it was run: (§1)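 Broth microdilution per CLSI: serial 2-fold dilutions in Mueller-Hinton broth, compounds dissolved in DMSO; equal volume of inoculum at 1x10^6 CFU/mL added to each well; 37 C for 18-24 h. MIC = lowest concentration with no visible turbidity. Clinical S. aureus strains (MRSA and MSSA) were 12 recent isolates with characterized susceptibility.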

[1] = Cytotoxicity against human HepG2 cells assessed as cell viability at 100 ug/mL after 24 hrs by prestoblue assay; format: toxicity, cell-based; details: read-out: Activity
How it was run: (§2)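 HepG2 grown in DMEM with 10% heat-inactivated FBS on collagen; seeded at 45,000 cells/cm2, treated two days later for 24 h across 10-100 µg/mL. Viability read with resazurin-based PrestoBlue, 1 h at 37°C, absorbance 570 nm (reference 600 nm). Mean ± SEM, three experiments in triplicate, Student's t test.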

[2] = Cytotoxicity against human HepG2 cells assessed as decrease in cell viability at 10 ug/mL after 24 hrs by prestoblue assay; format: toxicity, cell-based; details: hepg2, 24 h; how it was run: as §2
Staphylococcus aureus [3] = test: Antibacterial activity against Staphylococcus aureus ATCC 29213 after 18 to 24 hrs by broth microdilution method; format: functional; how it was run: as §1
Staphylococcus aureus [4] = test: Antibacterial activity against Staphylococcus aureus clinical isolate after 18 to 24 hrs by broth microdilution method; format: functional; how it was run: as §1
HepG2 [5] = test: Inhibition of MAO activity in human HepG2 cells at 100 ug/mL after 24 hrs by spectrophotometric method; format: cell-based
How it was run: (§3)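 HepG2 on collagen, seeded at 45,000 cells/cm2, dosed two days later at 10-100 µg/mL for 24 h. Lysate MAO was measured by Amplex Red/HRP H2O2 detection, 30 min at room temperature, absorbance 570 nm. Mean ± SEM of three experiments in triplicate.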

HepG2 [6] = test: Inhibition of MAO activity in human HepG2 cells at 10 ug/mL after 24 hrs by spectrophotometric method; format: cell-based; how it was run: as §3

MIC (Enterococcus faecalis) | MIC (Staphylococcus aureus [3]) | MIC (Staphylococcus aureus [4]) | MIC50 (Staphylococcus aureus [4]) | MIC90 (Staphylococcus aureus [4]) | SMILES | viability at 24 h, 100 ug/mL [1] | Activity [2] | inhibition (HepG2 [5]) | inhibition (HepG2 [6])
> 128 µg/mL | > 128 µg/mL | > 128 µg/mL | > 128 µg/mL | > 128 µg/mL | CCNC(=O)C1=CCN(C(=O)c2ccc(N3CCOCC3)c(F)c2)[C@@H]1C(C)C | 10% | Non-Toxic | – | –
> 128 µg/mL | > 128 µg/mL | > 128 µg/mL | > 128 µg/mL | > 128 µg/mL | CCNC(=O)C1=CCN(C(=O)c2ccc(N3CCOCC3)c(F)c2)[C@H]1C(C)C | 20% | Non-Toxic | 45% | 25%
> 128 µg/mL | > 128 µg/mL | > 128 µg/mL | > 128 µg/mL | > 128 µg/mL | CCNC(=O)C1C(=O)ON(C(=O)c2ccc(N3CCOCC3)c(F)c2)C1C(C)C (stereo not drawn) | 10% | Non-Toxic | 45% | 25%
> 128 µg/mL | > 128 µg/mL | 32 to 128 µg/mL (≈ 71.5 to 286 µM) | 64 µg/mL (≈ 143 µM) | > 128 µg/mL | CCNC(=O)C1C(=O)ON(C(=O)c2ccc(N3CCOCC3)c(F)c2)C1C1CCCCC1 (stereo not drawn) | 10% | Non-Toxic | 45% | 25%

SMILES | MIC (Enterococcus faecalis) | MIC (Staphylococcus aureus [3]) | MIC (Staphylococcus aureus [4]) | MIC50 (Staphylococcus aureus [4]) | MIC90 (Staphylococcus aureus [4]) | viability at 24 h, 100 ug/mL [1] | Activity [2] | inhibition (HepG2 [5]) | inhibition (HepG2 [6])
CC(=O)NC[C@H]1CN(c2ccc(N3CCOCC3)c(F)c2)C(=O)O1 [LINEZOLID] | – | – | 1 to 4 µg/mL (≈ 2.96 to 11.9 µM) | 2 µg/mL (≈ 5.93 µM) | 2 µg/mL (≈ 5.93 µM) | – | – | 15% | –
